Measurements published in ChEMBL document CHEMBL1148638, “Aminopyridine-based c-Jun N-terminal kinase inhibitors with cellular activity and minimal cross-kinase activity” (J Med Chem, 2006).

How the values were obtained:
[1] = biological target: Mitogen-activated protein kinase 9 (Homo sapiens, UniProt P45984); assay: Inhibition of JNK2-mediated ATF2 phosphorylation
[2] = biological target: Mitogen-activated protein kinase 8 (Homo sapiens, UniProt P45983); assay: Inhibition of JNK1-mediated ATF2 phosphorylation
Chain of Mitogen-activated protein kinase 8 (P45983 whole entry): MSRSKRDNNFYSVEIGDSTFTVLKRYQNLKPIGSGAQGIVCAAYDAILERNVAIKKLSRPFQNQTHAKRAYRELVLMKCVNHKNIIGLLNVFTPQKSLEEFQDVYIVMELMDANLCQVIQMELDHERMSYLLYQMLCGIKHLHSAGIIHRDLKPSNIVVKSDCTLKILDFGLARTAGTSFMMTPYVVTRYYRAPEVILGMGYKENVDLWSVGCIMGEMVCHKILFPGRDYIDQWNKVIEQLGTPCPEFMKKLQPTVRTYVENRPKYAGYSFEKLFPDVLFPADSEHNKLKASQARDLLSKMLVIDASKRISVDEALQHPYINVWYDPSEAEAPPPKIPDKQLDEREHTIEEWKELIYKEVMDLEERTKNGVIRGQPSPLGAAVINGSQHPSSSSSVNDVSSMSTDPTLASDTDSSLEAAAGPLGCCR

[3] = biological target: c-Jun N-terminal kinase, JNK (Homo sapiens, UniProt P45983+P53779+P45984); assay: Inhibition of cJun phosphorylation in HepG2 cell line
[4] = Half life in iv dosed Sprague-Dawley rat; type: ADME, organism-based; settings: in vivo
How it was run: (§1)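 Sprague-Dawley rats received 5 mg/kg intravenously. Half-life is reported in hours. AUC is total drug exposure after iv dosing, from t = 0 to t = ∞, in µg·h/mL.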

[5] = biological target: T1, Calcium/calmodulin-dependent protein kinase type IV (Homo sapiens, UniProt Q16566); assay: Inhibition of CaMK4
T1 sequence (Q16566 whole entry): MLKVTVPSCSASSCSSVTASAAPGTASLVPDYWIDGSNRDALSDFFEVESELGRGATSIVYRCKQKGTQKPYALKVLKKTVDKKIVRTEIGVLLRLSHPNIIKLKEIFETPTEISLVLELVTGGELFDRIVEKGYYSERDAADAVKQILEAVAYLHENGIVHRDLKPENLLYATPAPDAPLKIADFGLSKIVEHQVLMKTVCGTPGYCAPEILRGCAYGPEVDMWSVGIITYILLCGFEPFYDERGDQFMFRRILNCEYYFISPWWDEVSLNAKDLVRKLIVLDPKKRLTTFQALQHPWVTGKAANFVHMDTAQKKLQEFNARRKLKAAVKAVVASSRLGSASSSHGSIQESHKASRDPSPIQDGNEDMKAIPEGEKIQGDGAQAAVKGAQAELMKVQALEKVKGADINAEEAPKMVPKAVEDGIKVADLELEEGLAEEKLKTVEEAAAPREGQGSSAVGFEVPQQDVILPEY
How it was run: (§2)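 Recombinant kinases were commercial, or baculovirus-expressed and purified by His-tag or GST affinity. Each was incubated 1 h with biotinylated substrate peptide (2 µM), γ-[33P]-ATP (5 µM) and inhibitor (3-10000 nM, 2% DMSO) in 25 mM Hepes pH 7.5, 10 mM MgCl2, Na3VO4. Reactions were stopped with EDTA/NaCl and read by streptavidin FlashPlate capture. IC50 came from titrations, converted to Ki by Cheng-Prusoff.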

[6] = biological target: Activated CDC42 kinase 1 (Homo sapiens, UniProt Q07912); assay: Inhibition of CDC42; how it was run: as §2
Chain of Activated CDC42 kinase 1 (Q07912 whole entry): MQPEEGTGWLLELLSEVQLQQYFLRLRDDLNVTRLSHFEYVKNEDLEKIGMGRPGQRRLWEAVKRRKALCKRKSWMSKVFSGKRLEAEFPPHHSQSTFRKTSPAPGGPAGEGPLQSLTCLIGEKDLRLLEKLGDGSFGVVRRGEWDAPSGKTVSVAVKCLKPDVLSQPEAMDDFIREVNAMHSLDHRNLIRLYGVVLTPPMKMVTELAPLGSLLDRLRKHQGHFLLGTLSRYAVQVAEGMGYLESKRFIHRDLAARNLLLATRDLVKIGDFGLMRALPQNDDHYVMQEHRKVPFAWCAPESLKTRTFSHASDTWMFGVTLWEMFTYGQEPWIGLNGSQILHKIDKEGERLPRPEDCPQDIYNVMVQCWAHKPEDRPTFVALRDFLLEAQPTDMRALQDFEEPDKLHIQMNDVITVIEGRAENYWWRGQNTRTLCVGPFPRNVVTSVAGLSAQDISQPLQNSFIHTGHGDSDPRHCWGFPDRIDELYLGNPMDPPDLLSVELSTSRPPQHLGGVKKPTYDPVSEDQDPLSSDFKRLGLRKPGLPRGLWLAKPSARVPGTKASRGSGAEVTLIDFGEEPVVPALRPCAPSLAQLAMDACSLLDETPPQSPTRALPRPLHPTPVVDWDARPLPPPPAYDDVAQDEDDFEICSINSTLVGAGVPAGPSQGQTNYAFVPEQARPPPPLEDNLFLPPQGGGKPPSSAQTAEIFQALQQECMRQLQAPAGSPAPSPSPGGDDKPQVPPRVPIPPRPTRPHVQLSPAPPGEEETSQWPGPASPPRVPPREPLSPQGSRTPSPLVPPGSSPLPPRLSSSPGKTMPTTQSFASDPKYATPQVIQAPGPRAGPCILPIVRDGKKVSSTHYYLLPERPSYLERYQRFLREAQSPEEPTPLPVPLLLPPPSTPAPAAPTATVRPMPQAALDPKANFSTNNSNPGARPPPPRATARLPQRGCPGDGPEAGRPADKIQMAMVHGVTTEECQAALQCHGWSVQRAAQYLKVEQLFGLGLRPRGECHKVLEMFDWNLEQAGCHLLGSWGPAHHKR

[7] = Volume of distribution at steady state in iv dosed Sprague-Dawley rat; type: ADME, organism-based; settings: in vivo, read-out: Vss
[8] = AUC in po dosed Sprague-Dawley rat; type: ADME, organism-based; settings: plasma
How it was run: (§3)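 Sprague-Dawley rats were dosed orally. Oral half-life is reported in hours and Cmax as the maximum plasma concentration in µM. AUC is total oral exposure from t = 0 to t = ∞, in µg·h/mL.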

[9] = Volume of distribution in iv dosed Sprague-Dawley rat; type: ADME, organism-based; settings: in vivo, read-out: Vdss
[10] = biological target: Mitogen-activated protein kinase 10 (Homo sapiens, UniProt P53779); assay: Inhibition of JNK3-mediated ATF2 phosphorylation
Chain of Mitogen-activated protein kinase 10 (P53779 whole entry): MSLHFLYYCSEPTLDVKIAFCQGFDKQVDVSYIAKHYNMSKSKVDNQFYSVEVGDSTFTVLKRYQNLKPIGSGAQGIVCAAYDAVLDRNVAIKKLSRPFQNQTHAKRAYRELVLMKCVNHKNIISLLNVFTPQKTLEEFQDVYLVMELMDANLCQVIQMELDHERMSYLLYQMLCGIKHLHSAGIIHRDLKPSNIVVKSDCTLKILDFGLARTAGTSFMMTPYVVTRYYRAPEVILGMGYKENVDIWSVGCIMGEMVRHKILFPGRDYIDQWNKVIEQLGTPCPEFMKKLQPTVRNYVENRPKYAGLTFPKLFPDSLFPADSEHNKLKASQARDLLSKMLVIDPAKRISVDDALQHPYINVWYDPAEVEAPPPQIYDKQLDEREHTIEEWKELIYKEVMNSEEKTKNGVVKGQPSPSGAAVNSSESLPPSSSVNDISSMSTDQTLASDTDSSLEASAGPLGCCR

[11] = Tmax in po dosed Sprague-Dawley rat; type: ADME, organism-based; settings: in vivo
[12] = Oral bioavailability in Sprague-Dawley rat; type: ADME, organism-based; settings: in vivo
[13] = Cmax in po dosed Sprague-Dawley rat; type: ADME, organism-based; design: route oral; settings: in vivo; how it was run: as §3
[14] = AUC in iv dosed Sprague-Dawley rat; type: ADME, organism-based; settings: plasma; how it was run: as §1
[15] = Half life in po dosed Sprague-Dawley rat; type: ADME, organism-based; settings: in vivo; how it was run: as §3
[16] = biological target: T2, Serine/threonine-protein kinase Sgk1 (Homo sapiens, UniProt O00141); assay: Inhibition of SGK
T2 sequence (O00141 whole entry): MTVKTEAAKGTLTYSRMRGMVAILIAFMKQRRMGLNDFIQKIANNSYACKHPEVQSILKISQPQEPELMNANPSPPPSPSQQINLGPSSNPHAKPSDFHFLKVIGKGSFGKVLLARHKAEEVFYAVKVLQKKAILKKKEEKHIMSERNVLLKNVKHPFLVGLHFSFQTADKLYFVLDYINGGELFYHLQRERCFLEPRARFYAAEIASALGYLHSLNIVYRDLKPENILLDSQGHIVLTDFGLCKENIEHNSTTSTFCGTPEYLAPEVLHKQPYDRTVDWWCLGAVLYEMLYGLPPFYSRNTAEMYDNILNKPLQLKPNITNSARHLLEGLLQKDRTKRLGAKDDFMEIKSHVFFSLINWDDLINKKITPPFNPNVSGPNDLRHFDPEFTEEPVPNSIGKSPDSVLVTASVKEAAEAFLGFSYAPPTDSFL

[17] = Plasma clearance in iv dosed Sprague-Dawley rat; type: ADME, organism-based

Chain of Mitogen-activated protein kinase 9 (P45984 whole entry): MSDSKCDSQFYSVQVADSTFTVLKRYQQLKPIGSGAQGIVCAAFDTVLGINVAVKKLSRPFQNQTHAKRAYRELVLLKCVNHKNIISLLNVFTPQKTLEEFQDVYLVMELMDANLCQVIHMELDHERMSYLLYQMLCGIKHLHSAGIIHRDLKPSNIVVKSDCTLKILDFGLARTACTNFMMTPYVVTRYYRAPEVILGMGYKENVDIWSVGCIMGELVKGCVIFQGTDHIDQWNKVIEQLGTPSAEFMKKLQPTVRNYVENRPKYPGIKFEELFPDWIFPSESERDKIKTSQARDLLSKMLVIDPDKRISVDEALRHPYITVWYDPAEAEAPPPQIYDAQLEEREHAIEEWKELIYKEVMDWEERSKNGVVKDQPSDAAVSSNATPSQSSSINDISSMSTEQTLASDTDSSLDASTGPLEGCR

Row | Structure (SMILES) | IC50 [1] | IC50 [2] | also measured
1 | CCOc1nc(NC(=O)Cc2cc(C)ccc2C)cc(N)c1C#N | > 10000 nM | 4400 nM | –
2 | CC(=O)Nc1cc(N)c(C#N)c(OCCN(C)C)n1 | > 10000 nM | > 10000 nM | –
3 | CCOc1nc(NC(=O)C(C)C)cc(N)c1C#N | 8400 nM | 4000 nM | –
4 | CC(=O)Nc1cc(N)c(C#N)c(NC(C)C)n1 | 3000 nM | 910 nM | –
5 | CCOc1nc(NCCc2cc(OC)ccc2OC)cc(N)c1C#N | > 10000 nM | > 10000 nM | –
6 | CCOc1nc(NC(=O)CN(CC)CC)cc(N)c1C#N | 6300 nM | 2700 nM | –
7 | CCCc1nc(NC(C)=O)cc(N)c1C#N | > 10000 nM | > 10000 nM | –
8 | CCOc1nc(NC(=O)CC(C)C)cc(N)c1C#N | 3500 nM | 1400 nM | –
9 | CCOc1cccc(NC(C)=O)n1 | > 10000 nM | – | –
10 | CC(=O)Nc1cc(N)c(C#N)c(OCCC(=O)O)n1 | 4900 nM | 4800 nM | –
11 | COc1nc(NC(C)=O)cc(N)c1C#N | 4500 nM | 2200 nM | –
12 | CCCCC(=O)Nc1nc(OCC)c(C#N)c(N)c1Cl | > 10000 nM | > 10000 nM | –
13 | CCCCC(=O)N(C)c1cc(N)c(C#N)c(OCC)n1 | > 10000 nM | > 10000 nM | –
14 | CCNC(=O)Nc1cc(N)c(C#N)c(OCC)n1 | > 10000 nM | > 10000 nM | –
15 | CCOc1nc(NC(=O)OC)cc(N)c1C#N | > 10000 nM | > 10000 nM | –
16 | COc1ccc(OC)c(CC(=O)Nc2cc(N)c(C#N)cn2)c1 | 5100 nM | 2600 nM | –

Row | Structure (SMILES) | IC50 [1] | IC50 [2] | also measured
17 | CCCCN(CCCC)CC(=O)Nc1cc(N)c(C#N)c(OCC)n1 | > 10000 nM | 3500 nM | –
18 | CCCCNCC(=O)Nc1cc(N)c(C#N)c(OCC)n1 | > 10000 nM | 6300 nM | –
19 | CCOc1nc(NC(C)=O)cc(C)c1C#N | > 10000 nM | > 10000 nM | –
20 | CCOc1nc(NC(=O)Cc2cc(OC)c(S(C)(=O)=O)cc2OC)cc(N)c1Cl | – | – | half-life [4]: 0.8 h; Ki [5]: > 8600 nM; Ki [6]: > 9500 nM; Vd [7]: 1.6 L/kg; AUC [8]: 1500 ng·h/mL; Vd [9]: 2 L/kg; Ki [10]: 61 nM; Tmax [11]: 0.67 h; bioavailability [12]: 49%; Cmax [13]: 1420 nM; AUC [14]: 3000 ng·h/mL; half-life [15]: 2.1 h; Ki [16]: > 9400 nM; clearance [17]: 28.3 mL/min/kg
21 | CCOc1nc(NC(=O)Cc2cc(OC)c(S(C)(=O)=O)cc2OC)cc(N)c1C#N | – | – | half-life [4]: 2 h; Ki [5]: > 8600 nM; Ki [6]: > 9500 nM; Vd [7]: 1.5 L/kg; AUC [8]: 1100 ng·h/mL; Vd [9]: 4.7 L/kg; Ki [10]: 72 nM; Tmax [11]: 0.5 h; bioavailability [12]: 31%; Cmax [13]: 1360 nM; AUC [14]: 3500 ng·h/mL; half-life [15]: 1.5 h; Ki [16]: > 9400 nM; clearance [17]: 25 mL/min/kg
22 | CCOc1nc(NC(=O)Cc2ccccc2Cl)cc(N)c1C#N | 4900 nM | 1100 nM | –
23 | CC(=O)Nc1cc(N)c(C#N)c(OC2CCOC2)n1 (stereo unspecified) | 2900 nM | 890 nM | –
24 | CCCCSc1nc(NC(C)=O)cc(N)c1C#N | > 10000 nM | 8900 nM | –
25 | CCOc1cc(NC(C)=O)nc(N)c1C#N | > 10000 nM | > 10000 nM | –
26 | COc1cc(S(C)(=O)=O)c(OC)cc1CC(=O)Nc1cc(N)c(C#N)c(OC(C)C)n1 | – | – | half-life [4]: 2 h; Ki [5]: > 8600 nM; Ki [6]: > 9500 nM; Vd [7]: 1.6 L/kg; AUC [8]: 120 ng·h/mL; Vd [9]: 8.6 L/kg; Tmax [11]: 0.75 h; bioavailability [12]: 5.7%; Cmax [13]: 80 nM; AUC [14]: 2200 ng·h/mL; half-life [15]: 2.9 h; Ki [16]: > 9400 nM; clearance [17]: 50 mL/min/kg
27 | CCCCOc1nc(NC(C)=O)cc(N)c1C#N | 4660 nM | 2100 nM | –
28 | CCOc1nc(NC(=O)Cc2cc(Br)ccc2Br)cc(N)c1C#N | > 10000 nM | 3000 nM | –
29 | CCNc1nc(NC(C)=O)cc(N)c1C#N | > 10000 nM | 2400 nM | –
30 | COc1ccc(OC)c(CC(=O)Nc2cc(N)c(C#N)c(Br)n2)c1 | > 10000 nM | 1700 nM | –
31 | CCOc1nc(NC(=O)CN2CCCCC2)cc(N)c1C#N | 3400 nM | 510 nM | –

Now from value to compound, other results behind:

Row | IC50 [1] | IC50 [2] | Structure (SMILES) | also measured
32 | 790 nM | 420 nM | CCOc1nc(NC(=O)Cc2cccc(C)c2)cc(N)c1C#N | –
33 | 740 nM | 400 nM | CCOc1nc(NC(=O)Cc2ccccc2C)cc(N)c1C#N | –
34 | 1200 nM | 270 nM | CCOc1nc(NC(=O)CN2CCOCC2)cc(N)c1C#N | –
35 | 360 nM | 190 nM | CCOc1nc(NC(=O)Cc2ccc(C)cc2)cc(N)c1C#N | EC50 [3]: 3400 nM
36 | 310 nM | 210 nM | CCOc1nc(NC(=O)Cc2cccc(OC)c2)cc(N)c1C#N | EC50 [3]: 2500 nM
37 | 610 nM | 580 nM | CCOc1nc(NC(=O)Cc2ccc(Cl)cc2)cc(N)c1C#N | –
38 | 100 nM | 69 nM | CCOc1nc(NC(=O)Cc2cc(OC)c([N+](=O)[O-])cc2OC)cc(N)c1C#N | EC50 [3]: 910 nM
39 | 180 nM | 69 nM | CCCCNC(=O)C1CCN(CC(=O)Nc2cc(N)c(C#N)c(OCC)n2)CC1 | EC50 [3]: > 10000 nM
40 | 26 nM | 35 nM | CCOc1nc(NC(=O)Cc2cc(OC)c(NC(C)=O)cc2OC)cc(N)c1C#N | EC50 [3]: 280 nM
41 | 640 nM | 300 nM | CCOc1nc(NC(=O)CN2CCC(O)CC2)cc(N)c1C#N | –
42 | 240 nM | 74 nM | COc1ccc(OC)c(CC(=O)Nc2cc(N)c(C#N)c(OCCO)n2)c1 | EC50 [3]: 1600 nM
43 | 900 nM | 300 nM | CCOc1nc(NC(=O)Cc2cccc(Cl)c2)cc(N)c1C#N | –
44 | 260 nM | 120 nM | CCOc1nc(NC(=O)Cc2ccccc2OC)cc(N)c1C#N | EC50 [3]: 1400 nM
45 | 770 nM | 570 nM | CCOc1nc(NC(=O)Cc2ccccc2)cc(N)c1C#N | –
46 | 270 nM | 110 nM | COCCOc1nc(NC(=O)Cc2cc(OC)ccc2OC)cc(N)c1C#N | EC50 [3]: 1400 nM
47 | 130 nM | 87 nM | CCOc1nc(NC(=O)CN2CCC(C(=O)NC(C)C)CC2)cc(N)c1C#N | EC50 [3]: 3900 nM
48 | 690 nM | 350 nM | CCCCC(=O)Nc1cc(N)c(C#N)c(OCC)n1 | –
49 | 470 nM | 310 nM | CC(=O)Nc1cc(N)c(C#N)c(OC(C)C)n1 | –
50 | 740 nM | 400 nM | COc1ccc(OC)c(CC(=O)Nc2cc(N)c(C#N)c(OCCS(C)(=O)=O)n2)c1 | –
51 | 160 nM | – | CCOc1nc(NC(=O)Cc2cc(OC)c(Br)cc2OC)cc(N)c1C#N | EC50 [3]: 890 nM
52 | 740 nM | 160 nM | CCCN(CCO)CC(=O)Nc1cc(N)c(C#N)c(OCC)n1 | EC50 [3]: 5500 nM
53 | 274 nM | 180 nM | CCOc1nc(NC(=O)Cc2ccc(OC)cc2)cc(N)c1C#N | EC50 [3]: 1400 nM
